31 compounds from ChEMBL document CHEMBL1139083, “Discovery of 2-iminobenzimidazoles as a new class of trypanothione reductase inhibitor by high-throughput screening” (Bioorg Med Chem Lett, 2007) can be followed below.

Structures are written as SMILES.

The test system of test [1] is Trypanosoma brucei rhodesiense. Put plainly: Inhibition of Trypanosoma brucei rhodesiense trypanothione reductase at 25 uM.
A short description of test [2]: Inhibition of Trypanosoma brucei rhodesiense trypanothione reductase. The essentials: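 Automated photometric TR assay adapted to 384-well format. The rate of TNB formation was followed continuously at 412 nm for 15 min at room temperature.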
For test [3], the target named is T1, Glutathione reductase, mitochondrial (Homo sapiens, UniProt P00390).
T1 sequence (P00390 whole entry): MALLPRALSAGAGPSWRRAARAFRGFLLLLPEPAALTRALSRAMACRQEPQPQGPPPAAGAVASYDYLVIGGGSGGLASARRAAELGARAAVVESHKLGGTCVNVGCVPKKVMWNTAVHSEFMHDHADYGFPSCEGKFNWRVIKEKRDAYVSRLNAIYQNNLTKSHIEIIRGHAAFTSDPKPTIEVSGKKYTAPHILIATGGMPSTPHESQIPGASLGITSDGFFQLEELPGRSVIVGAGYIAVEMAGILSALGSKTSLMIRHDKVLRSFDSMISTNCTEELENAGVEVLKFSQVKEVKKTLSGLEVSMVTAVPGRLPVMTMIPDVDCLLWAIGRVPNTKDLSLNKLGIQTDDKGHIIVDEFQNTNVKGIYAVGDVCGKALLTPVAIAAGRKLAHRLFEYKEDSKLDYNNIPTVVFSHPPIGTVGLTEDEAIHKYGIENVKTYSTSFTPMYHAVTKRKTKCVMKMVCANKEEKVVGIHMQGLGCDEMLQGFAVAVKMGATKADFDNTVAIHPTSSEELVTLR
Put plainly: Inhibition of human glutathione reductase. The essentials:
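GR assay adapted from the TR screening protocol, using higher enzyme and G[S]₂ levels because of the higher K_m. The rate of TNB formation was recorded continuously at 412 nm over 15 min at room temperature.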

A further test relates to HT-29. Put plainly: Cytotoxicity against human HT29 cells. Format: functional, cell-based.
Test [4] deals with Trypanosoma brucei rhodesiense. Put plainly: Trypanocidal activity against Trypanosoma brucei rhodesiense. Type of test: functional, organism-based.

Take `N=c1n(Cc2ccccc2)c2ccccc2n1CC(O)c1ccc(Cl)cc1` (stereo unspecified): the inhibition in test [1] was found to be 32%. In test [2], this compound showed an IC50 of over 100 µM.

On to `N=c1n(CCN2CCCCC2)c2ccccc2n1CC(O)COc1ccc(Cl)cc1Cl` (stereo unspecified), for which the IC50 in test [2] was determined as 5 µM.

In turn, `CCN(CC)CCn1c(=N)n(CC(=O)c2ccc(Cl)c(Cl)c2)c2ccccc21` displayed a 50% inhibitory concentration (IC50) in test [2] of 10 µM. Compared with the last compound, the IC50 is about 2-fold higher.

The compound `CCCCn1c(=N)n(CC(O)c2ccc(Br)cc2)c2ccccc21` (stereo unspecified) returned an inhibition in test [1] of 42%. Further, in test [2], the IC50 is over 100 µM.

`CC(=O)/N=c1/n(CCOc2ccccc2)c2ccccc2n1CCN1CCCCC1`: the IC50 in test [2] is over 100 µM.

Regarding `COc1ccc(C(O)Cn2c(=N)n(CCN3CCCCC3)c3ccccc32)cc1` (stereo unspecified), the inhibition in test [1] stood at 85%. In addition, in test [2], the IC50 was determined as 24 µM.

For `N=c1n(CCCOc2ccccc2)c2ccccc2n1CCN1CCCCC1`, half-maximal inhibition in test [2] (IC50) was put at 7 µM.

Regarding `N=c1n(CCN2CCOCC2)c2ccccc2n1CC(O)COc1ccccc1` (stereo unspecified), the IC50 in test [2] was over 100 µM.

Turning to `CC(C)(C)C(O)Cn1c(=N)n(CCN2CCCCC2)c2ccccc21` (stereo unspecified), in test [1], the inhibition was 66%. The same compound registered an IC50 in test [2] of over 100 µM.

`CCn1c(=N)n(CCOCCOCCn2c(=N)n(CC)c3ccccc32)c2ccccc21` displayed an IC50 in test [2] of over 100 µM.

For `C=CCn1c(=N)n(CC(O)c2ccc(OCC)cc2)c2ccccc21` (stereo unspecified), the inhibition in test [1] is 6%. Further, the half-maximal inhibitory concentration (IC50) in test [2] is over 100 µM.

`Cc1ccc(C(O)Cn2c(=N)n(CCN(C)C)c3ccccc32)cc1` (stereo unspecified): 29 µM corresponded to half-maximal inhibition in test [2] (IC50).

`CCN(CC)CCn1c(=N)n(CCN(CC)CC)c2ccccc21` gave a half-inhibitory concentration (IC50) in test [2] of 59 µM. This IC50 is about 2-fold higher than that of the compound before.

Compound `Cc1ccc(OCC(O)Cn2c(=N)n(CCN3CCCCC3)c3ccccc32)cc1` (stereo unspecified) yielded a half-maximal inhibitory concentration (IC50) in test [2] of 9 µM.

Compound `C=CCn1c(=N)n(CCN(CC)CC)c2ccccc21` yielded an inhibition in test [1] of 31%. In test [2], this compound returned an IC50 of over 100 µM.

In turn, `CCN(CC)CCn1c(=N)n(CCOc2ccccc2)c2ccccc21` displayed a half-maximal inhibitory concentration (IC50) in test [2] of 8 µM. In other words, the single-digit micromolar range.

Compound `c1ccc(OCCNc2ccccc2NCCN2CCCCC2)cc1` gave an IC50 in test [2] of over 100 µM.

In test [2], `CN1CCCC(n2c(=N)n(CCOc3ccccc3)c3ccccc32)C1` (stereo unspecified) came in with an IC50 of over 100 µM.

Compound `CCN(CC)CCn1c(=N)n(CC(O)c2ccc(C)cc2)c2ccccc21` (stereo unspecified) came in with an IC50 in test [2] of 19 µM.

As to `Cc1ccc(OCC(O)Cn2c(=N)n(CCN3CCOCC3)c3ccccc32)cc1` (stereo unspecified), the IC50 in test [2] is over 100 µM.

In test [2], `N=c1n(CCCCCOc2ccccc2)c2ccccc2n1CCN1CCCCC1` registered an IC50 of 8 µM.

`CCN(CC)CCn1c(=N)n(CC(=O)c2ccc(C)cc2)c2ccccc21` yielded an inhibition in test [1] of 91%. In test [2], this compound displayed an IC50 of 7 µM.

For the compound `N=c1n(CCOCCOCCn2c(=N)n(Cc3ccccc3)c3ccccc32)c2ccccc2n1Cc1ccccc1`, the half-inhibitory concentration (IC50) is over 100 µM in test [3], 144 µM with HT-29, 1.3 µM in test [4] and 4 µM in test [2]. Further, in test [2], the Ki came out at 1.9 µM.

`Cc1ccc(C(O)Cn2c(=N)n(CCCN(C)C)c3ccccc32)cc1` (stereo unspecified) showed an IC50 in test [2] of 35 µM.

Consider `N=c1n(CCOc2ccccc2)c2ccccc2n1CCN1CCCCC1`, for which, in test [2], the 50% inhibitory concentration (IC50) is 4 µM.

Take `N=c1n(CCN2CCCCC2)c2ccccc2n1CC(O)c1ccc(Cl)c(Cl)c1` (stereo unspecified): the concentration for half-maximal inhibition (IC50) in test [3] was over 100 µM; with HT-29 it was 9 µM; in test [4], 0.2 µM; in test [2] it was 4 µM. Besides, the affinity in test [2] corresponds to a Ki of 3.6 µM.

With `CCN(CC)CCn1c(=N)n(CC(=O)c2ccc(-c3ccccc3)cc2)c2ccccc21`, in test [2], half-maximal inhibition (IC50) required 25 µM. This lies in the double-digit micromolar range.

For the compound `CCN(CC)CCn1c(=N)n(CC(O)c2ccc(Cl)c(Cl)c2)c2ccccc21` (stereo unspecified), the IC50 in test [2] came to 9 µM. This IC50 lies about 2.8-fold lower than the previous one.

With `CN(C)CCn1c(=N)n(CC(O)c2ccc(Cl)c(Cl)c2)c2ccccc21` (stereo unspecified), the IC50 was over 100 µM in test [3], 46 µM in the test on HT-29, 0.6 µM in test [4] and 10 µM in test [2]. This compound also came in with an inhibition in test [1] of 92%. In addition, the affinity in test [2] corresponds to a Ki of 5.4 µM.

Compound `N=c1n(CCN2CCCCC2)c2ccccc2n1CC(O)COc1ccccc1` (stereo unspecified) displayed an IC50 in test [2] of 5 µM.

For the compound `Cc1ccc(C(O)Cn2c(=N)n(CCN3CCCCC3)c3ccccc32)cc1` (stereo unspecified), in test [2], the IC50 is 16 µM.

The inhibition is how much of the control response was suppressed. The IC50 is the concentration that gives 50% inhibition. Higher therefore signals weaker potency in that assay. The term Ki denotes the equilibrium dissociation constant of an inhibitor or competing ligand from its target. Low values mean a stronger hold on the target, high ones a looser hold on the target.
